Each block holds one molecule with its values, some of them ahead of it. Calls of active or inactive are those of the source. The calls are words filed in the database; no cut-off is given here.
How the values were obtained:
Assay type in all cases: cell-based
[1] = target: T1, Retinoic acid receptor beta (Homo sapiens) (UniProt P10826); experiment: Agonist activity at Gal4-LBD fused RARbeta (unknown origin) expressed in HEK293T cells at 20 uM after 14 to 16 hrs by dual-Glo luciferase assay
T1 sequence (whole entry): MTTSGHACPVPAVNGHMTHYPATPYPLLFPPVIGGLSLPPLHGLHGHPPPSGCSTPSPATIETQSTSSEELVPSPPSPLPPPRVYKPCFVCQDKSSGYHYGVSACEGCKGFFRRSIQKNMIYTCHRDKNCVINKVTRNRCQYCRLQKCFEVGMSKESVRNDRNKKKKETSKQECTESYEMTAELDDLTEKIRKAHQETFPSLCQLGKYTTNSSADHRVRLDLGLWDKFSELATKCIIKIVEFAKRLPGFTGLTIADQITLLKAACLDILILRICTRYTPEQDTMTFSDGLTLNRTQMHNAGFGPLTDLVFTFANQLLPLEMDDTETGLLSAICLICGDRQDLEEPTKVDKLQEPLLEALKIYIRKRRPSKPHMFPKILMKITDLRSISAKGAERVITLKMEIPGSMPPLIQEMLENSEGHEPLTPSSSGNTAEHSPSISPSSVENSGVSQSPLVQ
How it was run: (§1)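 Gal4-hybrid reporter gene selectivity panel of related nuclear receptors (PPARα/β/γ, RARα/β/γ) in HEK293T cells. Activity is read as mean fold activation versus 0.1% DMSO vehicle, n ≥ 2.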

[2] = target: T2, Retinoic acid receptor gamma (Homo sapiens) (UniProt P13631); experiment: Agonist activity at Gal4-LBD fused RARgamma (unknown origin) expressed in HEK293T cells after at 20 uM 14 to 16 hrs by dual-Glo luciferase assay; how it was run: as §1
T2 sequence (whole entry): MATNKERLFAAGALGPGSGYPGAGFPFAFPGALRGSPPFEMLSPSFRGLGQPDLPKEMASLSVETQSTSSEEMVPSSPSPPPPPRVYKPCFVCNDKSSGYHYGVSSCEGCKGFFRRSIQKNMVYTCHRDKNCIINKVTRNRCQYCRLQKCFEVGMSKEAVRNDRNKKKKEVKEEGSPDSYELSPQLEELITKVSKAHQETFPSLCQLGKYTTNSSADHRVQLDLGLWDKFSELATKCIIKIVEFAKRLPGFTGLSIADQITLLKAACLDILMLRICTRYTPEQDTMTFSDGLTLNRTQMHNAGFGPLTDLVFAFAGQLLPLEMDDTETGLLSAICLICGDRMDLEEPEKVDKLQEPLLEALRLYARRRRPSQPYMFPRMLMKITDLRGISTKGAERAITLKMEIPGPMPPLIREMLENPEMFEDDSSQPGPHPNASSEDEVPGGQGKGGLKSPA

[3] = target: T3, Retinoic acid receptor RXR-alpha (Homo sapiens) (UniProt P19793); experiment: Agonist activity at Gal4-LBD fused RXRalpha (unknown origin) expressed in HEK293T cells at 10 uM after 14 to 16 hrs by dual-Glo luciferase assay
T3 sequence (whole entry): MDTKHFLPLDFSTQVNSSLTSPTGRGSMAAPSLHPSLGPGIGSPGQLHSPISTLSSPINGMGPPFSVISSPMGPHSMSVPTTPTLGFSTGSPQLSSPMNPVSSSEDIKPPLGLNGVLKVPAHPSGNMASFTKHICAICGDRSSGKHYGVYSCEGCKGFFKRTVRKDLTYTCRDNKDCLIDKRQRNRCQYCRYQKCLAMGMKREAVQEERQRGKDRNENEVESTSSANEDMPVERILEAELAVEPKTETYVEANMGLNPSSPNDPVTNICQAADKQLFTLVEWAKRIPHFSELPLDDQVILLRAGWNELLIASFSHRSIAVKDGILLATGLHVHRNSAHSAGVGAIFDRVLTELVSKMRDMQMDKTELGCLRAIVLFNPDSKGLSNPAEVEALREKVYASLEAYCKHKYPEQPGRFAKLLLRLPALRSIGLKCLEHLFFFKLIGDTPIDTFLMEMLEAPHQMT

[4] = target: T4, Retinoic acid receptor RXR-gamma (Homo sapiens) (UniProt P48443); experiment: Agonist activity at Gal4-LBD fused RXRgamma (unknown origin) expressed in HEK293T cells at 10 uM after 14 to 16 hrs by dual-Glo luciferase assay
T4 sequence (whole entry): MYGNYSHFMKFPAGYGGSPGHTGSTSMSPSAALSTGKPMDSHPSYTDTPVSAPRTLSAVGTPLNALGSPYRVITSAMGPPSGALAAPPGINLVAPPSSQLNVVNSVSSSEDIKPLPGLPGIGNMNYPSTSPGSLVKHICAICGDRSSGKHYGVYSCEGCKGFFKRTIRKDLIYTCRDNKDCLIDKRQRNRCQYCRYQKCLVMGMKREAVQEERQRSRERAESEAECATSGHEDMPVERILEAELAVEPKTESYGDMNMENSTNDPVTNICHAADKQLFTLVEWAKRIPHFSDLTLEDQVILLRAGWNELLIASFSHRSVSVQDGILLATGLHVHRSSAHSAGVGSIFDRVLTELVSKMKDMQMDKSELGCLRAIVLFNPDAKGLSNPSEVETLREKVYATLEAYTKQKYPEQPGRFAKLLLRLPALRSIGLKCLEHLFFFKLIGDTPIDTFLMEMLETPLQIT

[5] = target: T3, Retinoic acid receptor RXR-alpha (Homo sapiens); experiment: Agonist activity at Gal4-LBD fused RXRalpha (unknown origin) expressed in HEK293T cells assessed as fold activation at 10 uM after 14 to 16 hrs by dual-Glo luciferase assay relative to untreated control
How it was run: (§2)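 Gal4-hybrid RXRα/β/γ reporter gene assays in HEK293T cells. Fold activation is the maximal fold activation versus 0.1% DMSO.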

[6] = target: T5, Retinoic acid receptor RXR-gamma (Homo sapiens, UniProt P48443); experiment: Agonist activity at Gal4-LBD fused RXRgamma (unknown origin) expressed in HEK293T cells after 14 to 16 hrs by dual-Glo luciferase assay; how it was run: as §2
T5 sequence (P48443 whole entry): T4 sequence (whole entry)

[7] = target: T4, Retinoic acid receptor RXR-gamma (Homo sapiens); experiment: Agonist activity at Gal4-LBD fused RXRgamma (unknown origin) expressed in HEK293T cells at 0.1 to 3 uM after 14 to 16 hrs in presence of RXR antagonist HX531 by dual-Glo luciferase reporter gene assay

Activity [1]: Active
Activity [2]: Active
SMILES: Cc1cc(-c2ccc(C(=O)O)cc2)cc(C(C)(C)C)c1

Activity [3]: inactive
Activity [4]: inactive
fold change (FC) [5]: 3
SMILES: Cc1cc(-c2cc(C(C)(C)C)cc(C(C)(C)C)c2)ccc1C(=O)O

EC50 [6]: 1000 nM
Activity [7]: inactive
SMILES: Cc1cc(-c2cc(C(F)(F)F)cc(C(F)(F)F)c2)ccc1CC(=O)O
